Assays:
Rattus norvegicus [1] = assay: Iron-clearing efficiency in non-iron-overloaded Sprague-Dawley rat at 300 umol/kg, po; assay type: functional
In short: (§1)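 Bile-duct-cannulated, non-iron-overloaded male Sprague-Dawley rats (400–450 g), single 300 μmol/kg dose po or sc, given in water or as the monosodium salt depending on compound. Bile collected at 3-h intervals for 24 h; urine at 24 h. Efficiency = (treated minus control iron excretion) / theoretical output, as percent; mean ± SEM.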

Rattus norvegicus [2] = assay: Iron-clearing efficiency in non-iron-overloaded Sprague-Dawley rat at 300 umol/kg, sc; assay type: functional; in short: as §1
Sapajus apella [3] = assay: Iron-clearing efficiency in iron-loaded Cebus apella at 150 umol/kg, po; assay type: functional
In short: (§2)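 Cebus apella monkeys (3.5–4 kg), iron overloaded with iv iron dextran (about 500 mg Fe/kg), used at least 60 d later; single 150 μmol/kg dose. Feces and urine collected every 24 h from 4 d before to 5 d after dosing; iron by flame atomic absorption. Efficiency = (2-day post-drug iron minus mean 4-day baseline) / theoretical output, as percent; mean ± SEM.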

Sapajus apella [4] = assay: Iron-clearing efficiency in iron-loaded Cebus apella at 150 umol/kg, sc; assay type: functional; in short: as §2
[5] = Apparent partition coefficient of the compound at pH7.4; assay type: physicochemical; details: octanol/water, pH 7.4; read-out: LogD7.4
In short: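 Apparent partition coefficient by shake-flask direct method between octanol and TRIS buffer, pH 7.4; reported as log of the fraction in the octanol layer (log P_app).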

Rattus norvegicus [6] = assay: Distribution in Sprague-Dawley rat pancreas at 300 umol/kg, sc after 2 hrs; assay type: ADME, organism-based; details: in vivo
In short: (§3)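 Male Sprague-Dawley rats (250–350 g), single sc 300 μmol/kg dose; euthanized by CO2 at 2, 4, 6, 8 h (n = 3 per time point). Citrated cardiac-puncture plasma; tissues homogenized in water 1:2 (w/v), proteins precipitated with methanol at −20 °C, filtered. Reversed-phase HPLC with UV at 310 nm; levels from calibration curves, as nmol/g wet weight; detection limit about 5 nmol/g.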

[7] = Distribution in Sprague-Dawley rat plasma at 300 umol/kg, sc after 8 hrs; assay type: ADME, organism-based; in short: as §3
[8] = Distribution in Sprague-Dawley rat plasma at 300 umol/kg, sc after 2 hrs; assay type: ADME, organism-based; in short: as §3
Rattus norvegicus [9] = assay: Nephrotoxicity in rat at 300 umol/kg; details: in vivo
Rattus norvegicus [10] = assay: Distribution in Sprague-Dawley rat kidney at 300 umol/kg, sc after 8 hrs; assay type: ADME, organism-based; details: in vivo; in short: as §3
Rattus norvegicus [11] = assay: Distribution in Sprague-Dawley rat kidney at 300 umol/kg, sc after 2 hrs; assay type: ADME, organism-based; details: in vivo; in short: as §3
Rattus norvegicus [12] = assay: Distribution in Sprague-Dawley rat heart at 300 umol/kg, sc after 2 hrs; assay type: ADME, organism-based; details: in vivo; in short: as §3
Plasma = assay: Distribution in Sprague-Dawley rat plasma at 300 umol/kg, sc; assay type: ADME; details: read-out: Cp; in short: as §3
Rattus norvegicus [13] = assay: Distribution in Sprague-Dawley rat heart at 300 umol/kg, sc after 4 hrs; assay type: ADME, organism-based; details: in vivo; in short: as §3
Rattus norvegicus [14] = assay: Distribution in Sprague-Dawley rat heart at 300 umol/kg, sc after 8 hrs; assay type: ADME, organism-based; details: in vivo; in short: as §3
Rattus norvegicus [15] = assay: Distribution in Sprague-Dawley rat pancreas at 300 umol/kg, sc after 8 hrs; assay type: ADME, organism-based; details: in vivo; in short: as §3
Rattus norvegicus [16] = assay: Distribution in Sprague-Dawley rat liver at 300 umol/kg, sc after 2 hrs; assay type: ADME, organism-based; details: in vivo; in short: as §3
Rattus norvegicus [17] = assay: Distribution in Sprague-Dawley rat liver at 300 umol/kg, sc after 8 hrs; assay type: ADME, organism-based; details: in vivo; in short: as §3

Structure (SMILES) | logD [5] | Drug uptake (Rattus norvegicus [6]) [nmol/g] | Activity (Rattus norvegicus [1]) [%] | Activity (Rattus norvegicus [2]) [%] | Activity (Sapajus apella [3]) [%] | Activity (Sapajus apella [4]) [%] | further results
COCCOCCOCCOc1ccc(C2=N[C@@](C)(C(=O)OC(C)C)CS2)c(O)c1 | – | – | 13.9 | 22.1 | 19.5 | – | –
CCOC(=O)[C@@]1(C)CSC(c2ccc(OCCOCCOCCOC)cc2O)=N1 | – | – | – | 11.4 | – | 17.9 | –
C[C@]1(C(=O)O)CSC(c2ccccc2O)=N1 | -0.34 | – | – | – | – | – | –
COc1ccc(C2=N[C@@](C)(C(=O)O)CS2)c(O)c1 | – | 38 | 6.6 | – | – | – | concentration at 8 h [7]: 75 µM; concentration at 2 h [8]: 470 µM; Activity (Rattus norvegicus [9]): Active
COCCOCCOCCOc1ccc(C2=N[C@@](C)(C(=O)O)CS2)c(O)c1 | -1.1 | 30 | 5.5 | 8.7 | 25.4 | 30.4 | Drug uptake (Rattus norvegicus [10]): < 10 nmol/g; Drug uptake (Rattus norvegicus [11]): 41 nmol/g; Drug uptake (Rattus norvegicus [12]): 9 nmol/g; concentration (Plasma): < 10 µM; Drug uptake (Rattus norvegicus [13]): 5 nmol/g; Drug uptake (Rattus norvegicus [14]): 2 nmol/g; Drug uptake (Rattus norvegicus [15]): 3 nmol/g
C[C@]1(C(=O)O)CSC(c2ccc(O)cc2O)=N1 [DEFERITRIN] | – | 6 | 1.1 | 1.1 | 16.8 | 15.9 | Drug uptake (Rattus norvegicus [10]): 9 nmol/g; Drug uptake (Rattus norvegicus [11]): 100 nmol/g; Drug uptake (Rattus norvegicus [12]): 5 nmol/g; concentration (Plasma): < 10 µM; Drug uptake (Rattus norvegicus [16]): 48 nmol/g; Drug uptake (Rattus norvegicus [17]): 12 nmol/g

Continued, in another order:

logD [5] | Drug uptake (Rattus norvegicus [6]) [nmol/g] | Structure (SMILES) | Activity (Rattus norvegicus [1]) [%] | Activity (Rattus norvegicus [2]) [%] | Activity (Sapajus apella [3]) [%] | Activity (Sapajus apella [4]) [%] | further results
-0.93 | – | O=C(O)[C@H]1CSC(c2ccccc2O)=N1 | – | – | – | – | –
-0.91 | – | CC1(C)SC(c2ccc(O)cc2O)=N[C@H]1C(=O)O | – | – | – | – | –
-0.34 | – | CC1(C)SC(c2ccccc2O)=N[C@H]1C(=O)O | – | – | – | – | –

— ChEMBL document CHEMBL1147664, “(S)-4,5-dihydro-2-(2-hydroxy-4-hydroxyphenyl)-4-methyl-4-thiazolecarboxylic acid polyethers: a solution to nephrotoxicity” (J Med Chem, 2006)
